{"source": "ChEMBL document CHEMBL1154778", "about": "“Synthesis and biological evaluation of C-5 methyl substituted 4-arylthio and 4-aryloxy-3-Iodopyridin-2(1H)-one type anti-HIV agents” (J Med Chem, 2009)", "key": {"[1]": {"test_system": "Human immunodeficiency virus 1", "assay": "Ratio of efavirenz IC50 to compound IC50 for HIV1 HXB2 harboring K103N mutant reverse transcriptase infected in human MT4 cells", "type": "functional"}, "[2]": {"test_system": "Human immunodeficiency virus 1", "assay": "Antiviral activity against HIV1 HXB2 harboring 100I mutant reverse transcriptase infected in human MT4 cells after 5 days by MTT assay", "type": "functional, organism-based", "details": "Human immunodeficiency virus 1, HXB2, MT4, 120 h", "method_in_brief": "(§1)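 Mutant viruses were made by recombining the mutant PR-RT sequence into a PR-RT-deleted HIV-1 HXB2 proviral clone. MT4 cells were grown in RPMI 1640 with 10% FCS and antibiotics. Virus at 200 CCID50/well and 30000 cells/well were incubated with varied compound concentrations for 5 days at 37 °C, 5% CO2. MTT viability gave IC50, the concentration giving 50% infection versus the drug-free control.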"}, "[3]": {"test_system": "Human immunodeficiency virus 1", "assay": "Antiviral activity against HIV1 HXB2 harboring 106A mutant reverse transcriptase infected in human MT4 cells after 5 days by MTT assay", "type": "functional, organism-based", "details": "Human immunodeficiency virus 1, HXB2, MT4, 120 h", "method_in_brief": "as §1"}, "[4]": {"test_system": "Human immunodeficiency virus 1", "assay": "Antiviral activity against HIV1 HXB2 harboring 179E mutant reverse transcriptase infected in human MT4 cells after 5 days by MTT assay", "type": "functional, organism-based", "details": "Human immunodeficiency virus 1, HXB2, MT4, 120 h", "method_in_brief": "as §1"}, "[5]": {"test_system": "Human immunodeficiency virus 1", "assay": "Antiviral activity against HIV1 HXB2 harboring 190S mutant reverse transcriptase infected in human MT4 cells after 5 days by MTT assay", "type": "functional, organism-based", "details": "Human immunodeficiency virus 1, HXB2, MT4, 120 h", "method_in_brief": "as §1"}, "[6]": {"test_system": "Human immunodeficiency virus 1", "assay": "Antiviral activity against HIV1 HXB2 harboring 227C mutant reverse transcriptase infected in human MT4 cells after 5 days by MTT assay", "type": "functional, organism-based", "details": "Human immunodeficiency virus 1, HXB2, MT4, 120 h", "method_in_brief": "as §1"}, "[7]": {"test_system": "Human immunodeficiency virus 1", "assay": "Antiviral activity against HIV1 HXB2 harboring 101E and K103N mutant reverse transcriptase infected in human MT4 cells after 5 days by MTT assay", "type": "functional, organism-based", "details": "Human immunodeficiency virus 1, HXB2, MT4, 120 h", "method_in_brief": "as §1"}, "[8]": {"test_system": "Human immunodeficiency virus 1", "assay": "Antiviral activity against HIV1 HXB2 harboring 101E mutant reverse transcriptase infected in human MT4 cells after 5 days by MTT assay", "type": "functional, organism-based", "details": "Human immunodeficiency virus 1, HXB2, MT4, 120 h", "method_in_brief": "as §1"}, "[9]": {"test_system": "Human immunodeficiency virus 1", "assay": "Antiviral activity against HIV1 HXB2 harboring 138K mutant reverse transcriptase infected in human MT4 cells after 5 days by MTT assay", "type": "functional, organism-based", "details": "Human immunodeficiency virus 1, HXB2, MT4, 120 h", "method_in_brief": "as §1"}, "[10]": {"test_system": "Human immunodeficiency virus 1", "assay": "Ratio of compound IC50 to efavirenz IC50 for HIV1 HXB2 harboring Y181C mutant reverse transcriptase infected in human MT4 cells", "type": "functional"}, "[11]": {"test_system": "Human immunodeficiency virus 1", "assay": "Antiviral activity against HIV1 HXB2 harboring 227L and 106A mutant reverse transcriptase infected in human MT4 cells after 5 days by MTT assay", "type": "functional, organism-based", "details": "Human immunodeficiency virus 1, HXB2, MT4, 120 h", "method_in_brief": "as §1"}, "[12]": {"test_system": "Human immunodeficiency virus 1", "assay": "Ratio of efavirenz IC50 to compound IC50 for HIV1 HXB2 harboring Y188L mutant reverse transcriptase infected in human MT4 cells", "type": "functional"}, "[13]": {"assay": "Selectivity index, ratio of CC50 for human MT4 cells to IC50 for HIV-1 LAI harboring wild type reverse transcriptase infected in human MT4 cells", "type": "functional", "method_in_brief": "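Cytotoxicity was measured in mock-infected MT4 cultures (30000 cells/well) given the same compound concentration range, run in parallel with the infected cultures for 5 days at 37 °C, 5% CO2, with MTT viability. CC50 was the concentration reducing viability by 50% versus the drug-free control. SI was CC50 divided by IC50 against HIV-1 LAI.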"}, "[14]": {"test_system": "Human immunodeficiency virus 1", "assay": "Antiviral activity against HIV1 HXB2 harboring 190A mutant reverse transcriptase infected in human MT4 cells after 5 days by MTT assay", "type": "functional, organism-based", "details": "Human immunodeficiency virus 1, HXB2, MT4, 120 h", "method_in_brief": "as §1"}, "[15]": {"test_system": "Human immunodeficiency virus 1", "assay": "Antiviral activity against HIV1 HXB2 harboring Y181C mutant reverse transcriptase infected in human MT4 cells after 5 days by MTT assay", "type": "functional, organism-based", "details": "Human immunodeficiency virus 1, HXB2, MT4, 120 h", "method_in_brief": "as §1"}, "[16]": {"test_system": "Human immunodeficiency virus 1", "assay": "Antiviral activity against HIV-1 LAI harboring wild type reverse transcriptase infected in human MT4 cells after 5 days by MTT assay", "type": "functional, organism-based", "details": "Human immunodeficiency virus 1, LAI, MT4, 120 h", "method_in_brief": "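MT4 cells were kept in RPMI 1640 with 10% fetal calf serum and antibiotics at 37 °C, 5% CO2. A range of compound concentrations was incubated with HIV-1 LAI at 200 CCID50/well and 30000 MT4 cells/well for 5 days at 37 °C. Cell viability was read by MTT, and IC50 was the concentration giving 50% infection versus the drug-free control.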"}, "[17]": {"test_system": "Human immunodeficiency virus 1", "assay": "Antiviral activity against HIV1 HXB2 harboring 100I and K103N mutant reverse transcriptase infected in human MT4 cells after 5 days by MTT assay", "type": "functional, organism-based", "details": "Human immunodeficiency virus 1, HXB2, MT4, 120 h", "method_in_brief": "as §1"}, "[18]": {"test_system": "Human immunodeficiency virus 1", "assay": "Antiviral activity against HIV1 HXB2 harboring K103N mutant reverse transcriptase infected in human MT4 cells after 5 days by MTT assay", "type": "functional, organism-based", "details": "Human immunodeficiency virus 1, HXB2, MT4, 120 h", "method_in_brief": "as §1"}, "[19]": {"test_system": "Human immunodeficiency virus 1", "assay": "Antiviral activity against HIV1 HXB2 harboring Y188L mutant reverse transcriptase infected in human MT4 cells after 5 days by MTT assay", "type": "functional, organism-based", "details": "Human immunodeficiency virus 1, HXB2, MT4, 120 h", "method_in_brief": "as §1"}, "[20]": {"test_system": "Human immunodeficiency virus 1", "assay": "Antiviral activity against HIV1 HXB2 harboring K103N and Y181C mutant reverse transcriptase infected in human MT4 cells after 5 days by MTT assay", "type": "functional, organism-based", "details": "Human immunodeficiency virus 1, HXB2, MT4, 120 h", "method_in_brief": "as §1"}, "[21]": {"test_system": "Human immunodeficiency virus 1", "assay": "Ratio of efavirenz IC50 to compound IC50 for HIV1 HXB2 harboring 100I and K103N mutant reverse transcriptase infected in human MT4 cells", "type": "functional"}}}
{"smiles": "CCc1c(C)[nH]c(=O)c(I)c1Oc1cc(C)cc(C)c1", "values": [{"measurement": "Ratio IC50", "setting": "[1]", "result": 10}, {"measurement": "IC50", "setting": "[2]", "result": 6.31, "unit": "nM"}, {"measurement": "IC50", "setting": "[3]", "result": 5.01, "unit": "nM"}, {"measurement": "IC50", "setting": "[4]", "result": 1.99, "unit": "nM"}, {"measurement": "IC50", "setting": "[5]", "result": 1.99, "unit": "nM"}, {"measurement": "IC50", "setting": "[6]", "result": 63.1, "unit": "nM"}, {"measurement": "IC50", "setting": "[7]", "result": 15.8, "unit": "nM"}, {"measurement": "IC50", "setting": "[8]", "result": 6.31, "unit": "nM"}, {"measurement": "IC50", "setting": "[9]", "result": 3.98, "unit": "nM"}, {"measurement": "Ratio IC50", "setting": "[10]", "result": 10}, {"measurement": "IC50", "setting": "[11]", "result": 398, "unit": "nM"}, {"measurement": "Ratio IC50", "setting": "[12]", "result": 3}, {"measurement": "Ratio CC50/IC50", "setting": "[13]", "result": 9000}]}
{"smiles": "CCc1c(C)[nH]c(=O)c(N(C)C)c1C(=O)c1cc(C)cc(C)c1", "values": [{"measurement": "IC50", "setting": "[2]", "result": 6.31, "unit": "nM"}, {"measurement": "IC50", "setting": "[3]", "result": 6.31, "unit": "nM"}, {"measurement": "IC50", "setting": "[4]", "result": 2.51, "unit": "nM"}, {"measurement": "IC50", "setting": "[14]", "result": 12.6, "unit": "nM"}, {"measurement": "IC50", "setting": "[15]", "result": 63.1, "unit": "nM"}, {"measurement": "IC50", "setting": "[5]", "result": 3.98, "unit": "nM"}, {"measurement": "IC50", "setting": "[6]", "result": 631, "unit": "nM"}, {"measurement": "IC50", "setting": "[7]", "result": 12.6, "unit": "nM"}, {"measurement": "IC50", "setting": "[8]", "result": 7.94, "unit": "nM"}, {"measurement": "IC50", "setting": "[16]", "result": 3.98, "unit": "nM"}, {"measurement": "IC50", "setting": "[17]", "result": 39.8, "unit": "nM"}, {"measurement": "IC50", "setting": "[9]", "result": 6.31, "unit": "nM"}, {"measurement": "IC50", "setting": "[18]", "result": 10, "unit": "nM"}, {"measurement": "IC50", "setting": "[11]", "result": 398, "unit": "nM"}, {"measurement": "IC50", "setting": "[19]", "result": 158, "unit": "nM"}, {"measurement": "IC50", "setting": "[20]", "result": 158, "unit": "nM"}, {"measurement": "Ratio CC50/IC50", "setting": "[13]", "result": 2512}]}
{"smiles": "CCSCc1c(C)[nH]c(=O)c(I)c1Oc1cc(C)cc(C)c1", "values": [{"measurement": "IC50", "setting": "[2]", "result": 7.94, "unit": "nM"}, {"measurement": "IC50", "setting": "[3]", "result": 7.94, "unit": "nM"}, {"measurement": "IC50", "setting": "[4]", "result": 10, "unit": "nM"}, {"measurement": "IC50", "setting": "[14]", "result": 19.9, "unit": "nM"}, {"measurement": "IC50", "setting": "[15]", "result": 6.3, "unit": "nM"}, {"measurement": "IC50", "setting": "[5]", "result": 10, "unit": "nM"}, {"measurement": "IC50", "setting": "[6]", "result": 199, "unit": "nM"}, {"measurement": "IC50", "setting": "[7]", "result": 19.9, "unit": "nM"}, {"measurement": "IC50", "setting": "[8]", "result": 19.9, "unit": "nM"}, {"measurement": "IC50", "setting": "[16]", "result": 1.25, "unit": "nM"}, {"measurement": "IC50", "setting": "[17]", "result": 15.8, "unit": "nM"}, {"measurement": "IC50", "setting": "[9]", "result": 25.1, "unit": "nM"}, {"measurement": "IC50", "setting": "[18]", "result": 6.3, "unit": "nM"}, {"measurement": "IC50", "setting": "[11]", "result": 125, "unit": "nM"}, {"measurement": "IC50", "setting": "[19]", "result": 31.6, "unit": "nM"}, {"measurement": "IC50", "setting": "[20]", "result": 19.9, "unit": "nM"}, {"measurement": "Ratio CC50/IC50", "setting": "[13]", "result": ">79433"}]}
{"smiles": "Cc1cc(C)cc(Sc2c(Cn3cnnn3)c(C)[nH]c(=O)c2I)c1", "values": [{"measurement": "IC50", "setting": "[2]", "result": 0.79, "unit": "nM"}, {"measurement": "IC50", "setting": "[3]", "result": 0.5, "unit": "nM"}, {"measurement": "IC50", "setting": "[4]", "result": 0.8, "unit": "nM"}, {"measurement": "IC50", "setting": "[14]", "result": 0.9, "unit": "nM"}, {"measurement": "IC50", "setting": "[15]", "result": 7.9, "unit": "nM"}, {"measurement": "IC50", "setting": "[5]", "result": 0.2, "unit": "nM"}, {"measurement": "IC50", "setting": "[6]", "result": 31.6, "unit": "nM"}, {"measurement": "IC50", "setting": "[7]", "result": 1, "unit": "nM"}, {"measurement": "IC50", "setting": "[8]", "result": 1.4, "unit": "nM"}, {"measurement": "IC50", "setting": "[16]", "result": 1.25, "unit": "nM"}, {"measurement": "IC50", "setting": "[17]", "result": 1.25, "unit": "nM"}, {"measurement": "IC50", "setting": "[9]", "result": 1.1, "unit": "nM"}, {"measurement": "IC50", "setting": "[18]", "result": 0.31, "unit": "nM"}, {"measurement": "IC50", "setting": "[11]", "result": 39.8, "unit": "nM"}, {"measurement": "Ratio IC50", "setting": "[21]", "result": 1000}, {"measurement": "IC50", "setting": "[19]", "result": 15.8, "unit": "nM"}, {"measurement": "IC50", "setting": "[20]", "result": 6.8, "unit": "nM"}, {"measurement": "Ratio CC50/IC50", "setting": "[13]", "result": ">79433"}]}
